Test results published in ChEMBL document CHEMBL1157791, “Discovery of GSK1070916, a potent and selective inhibitor of Aurora B/C kinase” (J Med Chem, 2010).
Calls of active or inactive are those of the source. The calls are words filed in the database; no cut-off is given here.

Legend:
A549 [1] = test: Antiproliferative activity against human A549 cells after 6 to 7 days by celltiter-glo luminescence assay in absence of 70% human serum albumin; type: functional, cell-based
Aurora kinase A = target: T1, Aurora kinase A (Homo sapiens, UniProt O14965); test: Inhibition of human Aurora A
T1 sequence (O14965 whole entry): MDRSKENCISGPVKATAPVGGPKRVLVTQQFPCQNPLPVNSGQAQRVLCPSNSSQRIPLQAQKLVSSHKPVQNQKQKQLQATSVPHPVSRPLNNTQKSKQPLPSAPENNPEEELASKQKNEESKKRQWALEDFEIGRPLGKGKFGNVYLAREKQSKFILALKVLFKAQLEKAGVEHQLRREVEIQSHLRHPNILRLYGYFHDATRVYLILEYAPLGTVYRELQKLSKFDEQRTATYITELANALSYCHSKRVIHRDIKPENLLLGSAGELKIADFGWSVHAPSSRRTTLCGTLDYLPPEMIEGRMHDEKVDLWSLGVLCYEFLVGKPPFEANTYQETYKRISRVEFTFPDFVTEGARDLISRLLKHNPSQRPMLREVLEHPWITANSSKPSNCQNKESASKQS

Aurora kinase B = Aurora kinase B (Homo sapiens, UniProt Q96GD4); test: Inhibition of human Aurora B by in vitro inhibition assay
A549 [2] = test: Selectivity ratio of EC50 for human A549 cells in presence of 70% human serum albumin to EC50 for human A549 cells in absence of 70% human serum albumin; type: functional
Homo sapiens = species on record: Homo sapiens; test: Selectivity ratio of IC50 for human Aurora A to IC50 for human Aurora B
[3] = target: Hepatocyte growth factor receptor (Homo sapiens, UniProt P08581); test: Inhibition of MET
[4] = Inhibition of ROCK
In short: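 Part of a 328 human protein and lipid kinase selectivity panel run as in vitro activity or binding assays.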

[5] = target: Tyrosine-protein kinase Lck (Homo sapiens) (UniProt P06239); test: Inhibition of LCK
Aurora kinase C = target: T2, Aurora kinase C (Homo sapiens, UniProt Q9UQB9); test: Competitive inhibition of Aurora C ATP binding site
T2 sequence (Q9UQB9 whole entry): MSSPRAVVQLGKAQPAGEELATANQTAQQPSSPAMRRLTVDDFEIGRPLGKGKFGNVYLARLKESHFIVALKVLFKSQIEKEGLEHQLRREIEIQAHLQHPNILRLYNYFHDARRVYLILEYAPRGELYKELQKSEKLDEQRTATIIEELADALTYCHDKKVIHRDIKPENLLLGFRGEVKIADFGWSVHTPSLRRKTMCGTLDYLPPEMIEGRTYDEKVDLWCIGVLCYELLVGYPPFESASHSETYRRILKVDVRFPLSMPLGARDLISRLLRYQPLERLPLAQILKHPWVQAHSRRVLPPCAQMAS

Sequence of Aurora kinase B (Q96GD4 whole entry): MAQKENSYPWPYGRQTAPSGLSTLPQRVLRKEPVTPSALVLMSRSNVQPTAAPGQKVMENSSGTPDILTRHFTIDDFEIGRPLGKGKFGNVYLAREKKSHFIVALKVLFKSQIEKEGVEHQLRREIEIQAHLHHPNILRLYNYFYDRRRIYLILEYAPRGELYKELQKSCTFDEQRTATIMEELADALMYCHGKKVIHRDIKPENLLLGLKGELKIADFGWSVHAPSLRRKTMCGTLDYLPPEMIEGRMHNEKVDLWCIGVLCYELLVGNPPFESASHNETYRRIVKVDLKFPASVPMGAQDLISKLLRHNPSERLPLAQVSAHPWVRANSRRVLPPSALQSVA
Sequence of Tyrosine-protein kinase Lck (Homo sapiens) (P06239 2-509 limits assumed): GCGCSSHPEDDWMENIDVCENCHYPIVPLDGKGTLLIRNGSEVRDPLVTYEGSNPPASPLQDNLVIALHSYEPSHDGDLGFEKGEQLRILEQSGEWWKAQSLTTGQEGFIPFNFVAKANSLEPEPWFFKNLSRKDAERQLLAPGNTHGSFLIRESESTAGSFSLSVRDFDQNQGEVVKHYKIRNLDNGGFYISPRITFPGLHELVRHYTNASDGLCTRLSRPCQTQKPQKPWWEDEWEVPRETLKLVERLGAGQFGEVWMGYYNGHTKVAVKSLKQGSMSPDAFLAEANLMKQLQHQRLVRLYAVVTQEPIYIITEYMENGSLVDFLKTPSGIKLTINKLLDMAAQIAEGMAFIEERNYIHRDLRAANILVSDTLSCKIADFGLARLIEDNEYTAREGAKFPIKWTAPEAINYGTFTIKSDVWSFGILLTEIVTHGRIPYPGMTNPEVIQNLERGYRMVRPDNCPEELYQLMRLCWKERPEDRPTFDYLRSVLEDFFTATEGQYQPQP
Sequence of Hepatocyte growth factor receptor (P08581 whole entry): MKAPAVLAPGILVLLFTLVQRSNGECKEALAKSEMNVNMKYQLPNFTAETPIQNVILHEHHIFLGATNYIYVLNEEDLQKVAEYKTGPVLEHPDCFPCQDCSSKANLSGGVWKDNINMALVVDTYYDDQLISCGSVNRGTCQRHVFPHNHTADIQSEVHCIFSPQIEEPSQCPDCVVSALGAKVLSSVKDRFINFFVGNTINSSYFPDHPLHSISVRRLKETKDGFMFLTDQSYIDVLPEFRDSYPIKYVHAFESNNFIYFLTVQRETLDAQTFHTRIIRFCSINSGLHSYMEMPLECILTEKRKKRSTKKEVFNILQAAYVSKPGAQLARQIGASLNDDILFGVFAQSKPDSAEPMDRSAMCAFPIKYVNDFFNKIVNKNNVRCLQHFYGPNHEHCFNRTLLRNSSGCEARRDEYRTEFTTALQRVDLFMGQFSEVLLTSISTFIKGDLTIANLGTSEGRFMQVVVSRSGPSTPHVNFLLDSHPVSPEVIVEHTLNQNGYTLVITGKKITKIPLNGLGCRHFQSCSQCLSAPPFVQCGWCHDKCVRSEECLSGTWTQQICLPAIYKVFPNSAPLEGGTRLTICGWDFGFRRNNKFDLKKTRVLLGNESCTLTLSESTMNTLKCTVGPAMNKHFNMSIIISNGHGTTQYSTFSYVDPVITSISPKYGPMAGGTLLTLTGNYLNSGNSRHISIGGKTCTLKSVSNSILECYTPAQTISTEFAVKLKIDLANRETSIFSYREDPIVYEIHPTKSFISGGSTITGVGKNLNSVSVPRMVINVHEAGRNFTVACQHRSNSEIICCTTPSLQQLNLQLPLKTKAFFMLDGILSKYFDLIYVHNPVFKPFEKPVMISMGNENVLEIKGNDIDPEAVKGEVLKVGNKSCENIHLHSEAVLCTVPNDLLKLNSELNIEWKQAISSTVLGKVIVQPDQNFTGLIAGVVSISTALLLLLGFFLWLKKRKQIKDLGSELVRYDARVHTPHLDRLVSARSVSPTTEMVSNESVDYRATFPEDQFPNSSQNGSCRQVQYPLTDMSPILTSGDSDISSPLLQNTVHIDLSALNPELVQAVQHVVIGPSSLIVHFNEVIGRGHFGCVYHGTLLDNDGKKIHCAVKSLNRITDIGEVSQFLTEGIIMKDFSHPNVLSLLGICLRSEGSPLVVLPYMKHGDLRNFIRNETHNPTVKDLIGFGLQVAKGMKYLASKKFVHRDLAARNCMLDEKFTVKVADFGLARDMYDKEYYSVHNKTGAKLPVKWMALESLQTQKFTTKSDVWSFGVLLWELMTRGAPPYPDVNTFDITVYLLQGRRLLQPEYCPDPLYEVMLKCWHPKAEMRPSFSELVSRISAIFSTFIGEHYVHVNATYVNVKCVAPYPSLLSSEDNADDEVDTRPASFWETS

| Compound | EC50 (A549 [1]) | IC50 (Aurora kinase A) | IC50 (Aurora kinase B) | Ratio EC50 (A549 [2]) | Ratio IC50 (Homo sapiens) | inhibition [3] | inhibition [4] | inhibition [5] | IC50 (Aurora kinase C) |
| --- | --- | --- | --- | --- | --- | --- | --- | --- | --- |
| O=C(Nc1ccccc1)Nc1ccc(-c2nn(CC(F)(F)F)cc2-c2ccnc3[nH]ccc23)cc1 | 326 nM | 2150 nM | 16 nM | – | – | – | – | – | – |
| CCn1cc(-c2ccnc3[nH]c(-c4cccc(CN5CCOCC5)c4)cc23)c(-c2ccc(NC(=O)Nc3ccccc3)cc2)n1 | 30 nM | 94 nM | 57 nM | 10 | – | – | – | – | – |
| CC(C)(C)n1ncc(-c2ccnc3[nH]ccc23)c1-c1ccc(NC(=O)Nc2ccccc2)cc1 | 890 nM | 5770 nM | 40 nM | – | – | – | – | – | – |
| CCNC(=O)Nc1ccc(-c2nn(CC)cc2-c2ccnc3[nH]c(-c4cccc(CN(C)C)c4)cc23)cc1 | 12 nM | 128 nM | 3 nM | – | 42 | – | – | – | – |
| CCn1cc(-c2ccnc3[nH]c(-c4cccc(CN(C)C)c4)cc23)c(-c2ccc(NC(=O)Nc3ccccc3)cc2)n1 | 14 nM | 53 nM | 20 nM | 10 | 3 | Active | Active | Active | – |
| CCn1cc(-c2ccnc3[nH]c(-c4cccc(CN5CCOCC5)c4)cc23)c(-c2ccc(NC(=O)N(C)C)cc2)n1 | 18 nM | 495 nM | 4.7 nM | – | – | – | – | – | – |
| O=C(Nc1ccccc1)Nc1ccc(-c2nn(CCCO)cc2-c2ccnc3[nH]ccc23)cc1 | 779 nM | 969 nM | 2 nM | – | – | – | – | – | – |
| CCN(CCCOc1ccc2c(Nc3cc(CC(=O)Nc4cccc(F)c4)n[nH]3)ncnc2c1)CCOP(=O)(O)O [BARASERTIB] | – | – | – | – | – | – | – | – | 17 nM |
| CCn1cc(-c2ccnc3[nH]c(C(=O)NCCCN4CCN(C)CC4)cc23)c(-c2ccc(NC(=O)Nc3ccccc3)cc2)n1 | 638 nM | 228 nM | 8 nM | 10 | – | – | – | – | – |
| CCNC(=O)Nc1ccc(-c2nn(CC)cc2-c2ccnc3[nH]c(-c4cccc(CN5CCOCC5)c4)cc23)cc1 | 26 nM | 70 nM | 5 nM | – | – | – | – | – | – |
| CCn1cc(-c2ccnc3[nH]c(-c4ccc(CN(C)C)cc4)cc23)c(-c2ccc(NC(=O)Nc3ccccc3)cc2)n1 | 8 nM | 45 nM | 23 nM | 10 | – | – | – | – | – |
| CCn1cc(-c2ccnc3[nH]ccc23)c(-c2ccc(NC(=O)N(C)C)cc2)n1 | – | > 10000 nM | – | – | – | – | – | – | – |
| CCn1cc(-c2ccnc3[nH]c(-c4cc(CN(C)C)ccc4C)cc23)c(-c2ccc(NC(=O)Nc3ccccc3)cc2)n1 | 174 nM | 113 nM | 60 nM | 10 | – | – | – | – | – |
| O=C(Nc1ccccc1)Nc1ccc(-c2nn(CC3CCCO3)cc2-c2ccnc3[nH]ccc23)cc1 (configuration not stated) | – | 6190 nM | 97 nM | – | – | – | – | – | – |
| CCn1cc(-c2ccnc3[nH]c(-c4ccc(CN(C)C)cc4C)cc23)c(-c2ccc(NC(=O)Nc3ccccc3)cc2)n1 | 16 nM | 42 nM | 26 nM | 10 | – | – | – | – | – |
| CCNC(=O)Nc1ccc(-c2nn(CC)cc2-c2ccnc3[nH]c(-c4ccc(CN5CCCC5)cc4)cc23)cc1 | 8 nM | 42 nM | 1.5 nM | – | – | – | – | – | – |
| O=C(Nc1ccccc1)Nc1ccc(-c2nn(CCO)cc2-c2ccnc3[nH]ccc23)cc1 | 2630 nM | 792 nM | 3 nM | – | – | – | – | – | – |
| CCn1cc(-c2ccnc3[nH]c(-c4ccc(CN5CCOCC5)cc4)cc23)c(-c2ccc(NC(=O)Nc3ccccc3)cc2)n1 | 17 nM | 59 nM | 66 nM | 10 | – | – | – | – | – |
| CCNC(=O)Nc1ccc(-c2nn(CC)cc2-c2ccnc3[nH]c(-c4ccc(CN5CCOCC5)cc4)cc23)cc1 | 12 nM | 23 nM | 4.7 nM | – | – | – | – | – | – |
| CCn1cc(-c2ccnc3[nH]c(CNCCN4CCOCC4)cc23)c(-c2ccc(NC(=O)Nc3ccccc3)cc2)n1 | 2860 nM | 2440 nM | 22 nM | 10 | – | – | – | – | – |
| CCn1ncc(-c2ccnc3[nH]ccc23)c1-c1ccc(NC(=O)Nc2ccccc2)cc1 | 1590 nM | 5600 nM | 25 nM | – | – | – | – | – | – |
| CCn1cc(-c2ccnc3[nH]c(-c4cccc(CN5CCCC5)c4)cc23)c(-c2ccc(NC(=O)Nc3ccccc3)cc2)n1 | 12 nM | 22 nM | 11 nM | 10 | – | – | – | – | – |

| Compound | EC50 (A549 [1]) | IC50 (Aurora kinase A) | IC50 (Aurora kinase B) | Ratio EC50 (A549 [2]) | Ratio IC50 (Homo sapiens) | inhibition [3] | inhibition [4] | inhibition [5] | IC50 (Aurora kinase C) |
| --- | --- | --- | --- | --- | --- | --- | --- | --- | --- |
| CCn1cc(-c2ccnc3[nH]c(CNCCS(C)(=O)=O)cc23)c(-c2ccc(NC(=O)Nc3ccccc3)cc2)n1 | 11500 nM | 579 nM | 24 nM | 10 | – | – | – | – | – |
| CCn1cc(-c2ccnc3[nH]c(-c4ccc(CN5CCCC5)cc4)cc23)c(-c2ccc(NC(=O)N(C)C)cc2)n1 | 6 nM | 414 nM | 4.5 nM | – | – | – | – | – | – |
| CCNC(=O)Cn1cc(-c2ccnc3[nH]ccc23)c(-c2ccc(NC(=O)Nc3ccccc3)cc2)n1 | > 20000 nM | 3390 nM | 64 nM | – | – | – | – | – | – |
| CCn1cc(-c2ccnc3[nH]c(-c4cccc(CN5CCCC5)c4)cc23)c(-c2ccc(NC(=O)N(C)C)cc2)n1 | 7 nM | 366 nM | 2.1 nM | – | – | – | – | – | – |
| CCn1cc(-c2ccnc3[nH]c(-c4ccc(CN5CCOCC5)cc4)cc23)c(-c2ccc(NC(=O)N(C)C)cc2)n1 | 9 nM | 250 nM | 8.1 nM | – | – | – | – | – | – |
| O=C(Nc1ccccc1)Nc1ccc(-c2nn(CC(=O)N3CCOCC3)cc2-c2ccnc3[nH]ccc23)cc1 | > 20000 nM | 6810 nM | 85 nM | – | – | – | – | – | – |
| CCNC(=O)Nc1ccc(-c2nn(CC)cc2-c2ccnc3[nH]c(-c4ccc(CN(C)C)cc4)cc23)cc1 | 6 nM | 39 nM | 1.7 nM | – | – | – | – | – | – |
| CCn1cc(-c2ccnc3[nH]c(C(=O)NCCN4CCOCC4)cc23)c(-c2ccc(NC(=O)Nc3ccccc3)cc2)n1 | 200 nM | 197 nM | 5 nM | 10 | – | – | – | – | – |
| O=C(Nc1ccccc1)Nc1ccc(-c2nn(CC(O)CO)cc2-c2ccnc3[nH]ccc23)cc1 (configuration not stated) | 9610 nM | 377 nM | 1 nM | – | – | – | – | – | – |
| CC(C)(C)n1cc(-c2ccnc3[nH]ccc23)c(-c2ccc(NC(=O)Nc3ccccc3)cc2)n1 | 476 nM | 8160 nM | 50 nM | – | – | – | – | – | – |
| CCn1cc(-c2ccnc3[nH]c(C(=O)NCCN4CCN(C)CC4)cc23)c(-c2ccc(NC(=O)Nc3ccccc3)cc2)n1 | 417 nM | 203 nM | 5 nM | 10 | – | – | – | – | – |
| CCn1cc(-c2ccnc3[nH]c(CNCCCN4CCN(C)CC4)cc23)c(-c2ccc(NC(=O)Nc3ccccc3)cc2)n1 | > 20000 nM | 5110 nM | 83 nM | 10 | – | – | – | – | – |
| CCn1cc(-c2ccnc3[nH]c(CNCCN(C)C)cc23)c(-c2ccc(NC(=O)Nc3ccccc3)cc2)n1 | – | 5480 nM | 276 nM | 10 | – | – | – | – | – |
| NC(=O)Cn1cc(-c2ccnc3[nH]ccc23)c(-c2ccc(NC(=O)Nc3ccccc3)cc2)n1 | > 20000 nM | 5680 nM | 64 nM | – | – | – | – | – | – |
| CCn1cc(-c2ccnc3[nH]c(-c4cccc(NC(C)=O)c4)cc23)c(-c2ccc(NC(=O)Nc3ccccc3)cc2)n1 | 156 nM | 126 nM | 44 nM | 10 | – | – | – | – | – |
| CCNC(=O)Nc1ccc(-c2nn(CC)cc2-c2ccnc3[nH]c(-c4cccc(CN5CCCC5)c4)cc23)cc1 | 9 nM | 58 nM | 1.4 nM | – | – | – | – | – | – |
| CCn1cc(-c2ccnc3[nH]c(-c4ccc(CN(C)C)cc4)cc23)c(-c2ccc(NC(=O)N(C)C)cc2)n1 | 6 nM | 514 nM | 3.6 nM | – | 156 | – | – | – | – |
| CCn1cc(-c2ccnc3[nH]c(-c4ccc(NC(C)=O)cc4)cc23)c(-c2ccc(NC(=O)Nc3ccccc3)cc2)n1 | 110 nM | 62 nM | 44 nM | 10 | – | – | – | – | – |
| CCn1cc(-c2ccnc3[nH]c(CNCCO)cc23)c(-c2ccc(NC(=O)Nc3ccccc3)cc2)n1 | 18600 nM | 2820 nM | 46 nM | 10 | – | – | – | – | – |
| CCn1cc(-c2ccnc3[nH]c(CN(C)C)cc23)c(-c2ccc(NC(=O)Nc3ccccc3)cc2)n1 | 4390 nM | 1700 nM | 58 nM | 10 | – | – | – | – | – |
| O=C(Nc1ccccc1)Nc1ccc(-c2n[nH]cc2-c2ccnc3[nH]ccc23)cc1 | 12800 nM | 3850 nM | 32 nM | – | – | – | – | – | – |
